Measurements as given in the M2OR odorant receptor database.
Changes are numbered by the printed parent chain.

Legend:
Settings in all cases: stereoisomer not certain
OR7G2 (Homo sapiens) = molecular target: T1, OR7G2 (Homo sapiens) (UniProt Q8NG99)
T1 sequence (whole entry): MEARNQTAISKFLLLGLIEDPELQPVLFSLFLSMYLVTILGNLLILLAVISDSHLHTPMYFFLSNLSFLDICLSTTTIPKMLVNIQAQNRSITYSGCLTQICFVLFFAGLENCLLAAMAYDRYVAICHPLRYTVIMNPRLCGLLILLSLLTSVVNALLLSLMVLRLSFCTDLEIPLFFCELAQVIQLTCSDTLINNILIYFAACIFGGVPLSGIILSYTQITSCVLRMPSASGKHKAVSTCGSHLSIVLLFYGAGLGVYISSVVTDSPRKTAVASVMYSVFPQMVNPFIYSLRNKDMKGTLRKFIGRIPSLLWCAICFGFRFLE
Procedure, shortened: (§1)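 Each entry records the cell line, G-protein, co-transfected protein and tags used. Methods varied with the source, often transient luciferase assays in mammalian cell lines. A receptor–molecule pair is called responsive (active) if the original authors judged its signal statistically different from baseline and non-responsive (inactive) otherwise.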

OR7G3 (Homo sapiens) = molecular target: T2, OR7G3 (Homo sapiens) (UniProt Q8NG95)
T2 sequence (whole entry): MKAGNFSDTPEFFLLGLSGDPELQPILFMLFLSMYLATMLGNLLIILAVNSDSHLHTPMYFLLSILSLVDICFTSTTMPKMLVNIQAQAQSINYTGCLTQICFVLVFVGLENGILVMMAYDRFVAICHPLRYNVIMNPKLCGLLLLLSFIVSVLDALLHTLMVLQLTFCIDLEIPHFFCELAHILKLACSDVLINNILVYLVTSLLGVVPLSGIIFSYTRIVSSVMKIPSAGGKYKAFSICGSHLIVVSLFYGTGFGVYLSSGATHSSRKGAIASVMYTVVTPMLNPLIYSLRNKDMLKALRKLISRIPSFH
Procedure, shortened: as §1

OR8A1 (Homo sapiens) = molecular target: T3, OR8A1 (Homo sapiens) (UniProt Q8NGG7)
T3 sequence (whole entry): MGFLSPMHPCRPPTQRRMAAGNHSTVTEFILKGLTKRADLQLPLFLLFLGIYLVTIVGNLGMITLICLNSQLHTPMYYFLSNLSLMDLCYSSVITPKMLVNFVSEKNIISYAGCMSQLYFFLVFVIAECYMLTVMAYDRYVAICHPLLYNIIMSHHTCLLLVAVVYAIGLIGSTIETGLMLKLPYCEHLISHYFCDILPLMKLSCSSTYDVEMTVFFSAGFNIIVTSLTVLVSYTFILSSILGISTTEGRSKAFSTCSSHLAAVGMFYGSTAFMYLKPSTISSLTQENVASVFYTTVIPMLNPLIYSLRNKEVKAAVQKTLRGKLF
Procedure, shortened: as §1

OR8B12 (Homo sapiens) = molecular target: T4, OR8B12 (Homo sapiens) (UniProt Q8NGG6)
T4 sequence (whole entry): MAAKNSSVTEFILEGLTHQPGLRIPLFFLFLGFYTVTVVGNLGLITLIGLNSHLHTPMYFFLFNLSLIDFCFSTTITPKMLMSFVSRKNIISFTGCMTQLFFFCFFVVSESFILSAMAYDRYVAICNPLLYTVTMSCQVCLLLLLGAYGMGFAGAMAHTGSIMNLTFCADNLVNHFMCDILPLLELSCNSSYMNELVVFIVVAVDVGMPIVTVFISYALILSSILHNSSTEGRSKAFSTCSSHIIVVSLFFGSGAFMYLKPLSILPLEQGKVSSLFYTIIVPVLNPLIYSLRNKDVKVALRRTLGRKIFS
Procedure, shortened: as §1

OR8B2 (Homo sapiens) = molecular target: T5, OR8B2 (Homo sapiens) (UniProt Q96RD0)
T5 sequence (whole entry): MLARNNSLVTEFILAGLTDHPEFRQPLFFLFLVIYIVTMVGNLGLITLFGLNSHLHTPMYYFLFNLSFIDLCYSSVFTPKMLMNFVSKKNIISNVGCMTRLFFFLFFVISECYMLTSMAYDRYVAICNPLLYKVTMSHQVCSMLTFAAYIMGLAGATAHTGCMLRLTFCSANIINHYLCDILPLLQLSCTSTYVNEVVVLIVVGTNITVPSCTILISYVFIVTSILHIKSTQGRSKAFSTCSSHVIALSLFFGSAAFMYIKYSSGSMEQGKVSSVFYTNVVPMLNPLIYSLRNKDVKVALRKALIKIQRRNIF
Procedure, shortened: as §1

OR8B3 (Homo sapiens) = molecular target: T6, OR8B3 (Homo sapiens) (UniProt Q8NGG8)
T6 sequence (whole entry): T5 sequence (whole entry) with R24Q, I34V, T47I, N94Y, R100Q, T205I, T208M
Procedure, shortened: as §1

OR7G2 = system: T7, OR7G2
T7 sequence (whole entry): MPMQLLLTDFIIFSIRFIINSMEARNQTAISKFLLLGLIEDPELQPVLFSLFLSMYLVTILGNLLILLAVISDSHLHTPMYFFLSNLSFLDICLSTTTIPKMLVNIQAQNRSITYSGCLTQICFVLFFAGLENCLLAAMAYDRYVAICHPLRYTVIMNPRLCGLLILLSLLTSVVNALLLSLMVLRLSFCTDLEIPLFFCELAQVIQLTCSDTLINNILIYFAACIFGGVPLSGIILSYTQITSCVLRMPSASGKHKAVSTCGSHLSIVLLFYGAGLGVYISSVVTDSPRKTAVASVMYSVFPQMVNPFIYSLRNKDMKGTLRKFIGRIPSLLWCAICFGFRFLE
Procedure, shortened: as §1

OR7G3 M29V = system: T8, OR7G3 M29V
T8 sequence (whole entry): T2 sequence (whole entry) with M29V
Procedure, shortened: as §1

OR8B2 L164F = system: T9, OR8B2 L164F
T9 sequence (whole entry): T5 sequence (whole entry) with L164F
Procedure, shortened: as §1

OR8B2 S273F = system: T10, OR8B2 S273F
T10 sequence (whole entry): T5 sequence (whole entry) with S273F
Procedure, shortened: as §1

Measured: odorant receptor agonist call

CCCCCC(S)C(C)CO (stereo unspecified)
inactive: OR7G2 (Homo sapiens) | OR7G3 (Homo sapiens) | OR8A1 (Homo sapiens) | OR8B12 (Homo sapiens) | OR8B2 (Homo sapiens) | OR8B3 (Homo sapiens)

CC1CCCCCCCCCCCCC(=O)C1 (stereo unspecified)
inactive: OR7G2 (Homo sapiens) | OR7G3 (Homo sapiens) | OR8A1 (Homo sapiens) | OR8B12 (Homo sapiens) | OR8B2 (Homo sapiens) | OR8B3 (Homo sapiens)

CCCCCC(=O)C(C)C(C)=O (stereo unspecified)
inactive: OR7G2 (Homo sapiens) | OR7G3 (Homo sapiens) | OR8A1 (Homo sapiens) | OR8B12 (Homo sapiens) | OR8B2 (Homo sapiens) | OR8B3 (Homo sapiens)

CC(CO)CS (stereo unspecified)
inactive: OR7G2 (Homo sapiens) | OR7G3 (Homo sapiens) | OR8A1 (Homo sapiens) | OR8B12 (Homo sapiens) | OR8B2 (Homo sapiens) | OR8B3 (Homo sapiens)

CCC1OC(C)=C(O)C1=O (stereo unspecified)
not listed: OR7G2 (Homo sapiens)
inactive: all other assays above

CCCCC(S)C(C)CO (stereo unspecified)
inactive: OR7G2 (Homo sapiens) | OR7G3 (Homo sapiens) | OR8A1 (Homo sapiens) | OR8B12 (Homo sapiens) | OR8B2 (Homo sapiens) | OR8B3 (Homo sapiens)

O=C1CCOc2ccccc21
active: OR8B2 (Homo sapiens)

CCC1OC(=O)C(O)=C1C (stereo unspecified)
not listed: OR7G2 (Homo sapiens)
inactive: all other assays above

CCCCCCC=CCCC=O
not listed: OR7G2
inactive: all other assays above

Cc1cnc(C)c(C)n1
not listed: OR7G2 (Homo sapiens)
inactive: all other assays above

CC(=O)c1c(C)c([N+](=O)[O-])c(C(C)(C)C)c([N+](=O)[O-])c1C
inactive: OR7G2 (Homo sapiens) | OR7G3 (Homo sapiens) | OR8A1 (Homo sapiens) | OR8B12 (Homo sapiens) | OR8B2 (Homo sapiens) | OR8B3 (Homo sapiens)

O=c1ccc2ccccc2o1
inactive: OR8B2 (Homo sapiens)

CC1=C(O)C(=O)OC1C (stereo unspecified)
not listed: OR7G2 (Homo sapiens)
inactive: all other assays above

CC1=NC(C)C(C)S1 (stereo unspecified)
not listed: OR7G2 (Homo sapiens)
inactive: all other assays above

CCCC(S)CCOC(C)=O (stereo unspecified)
not listed: OR7G2 (Homo sapiens)
inactive: all other assays above

CCC(S)C(C)CO (stereo unspecified)
inactive: OR7G2 (Homo sapiens) | OR7G3 (Homo sapiens) | OR8A1 (Homo sapiens) | OR8B12 (Homo sapiens) | OR8B2 (Homo sapiens) | OR8B3 (Homo sapiens)

CC1=C(O)C(=O)C(C)O1 (stereo unspecified)
not listed: OR7G2 (Homo sapiens)
inactive: all other assays above
